Measured values as given in ChEMBL document CHEMBL2150901, “Synthesis and biological activity of tricyclic cycloalkylimidazo-, pyrimido- and diazepinopurinediones” (Eur J Med Chem, 2011).
Calls of active or inactive are those of the source. The calls are words filed in the database; no cut-off is given here.

Key:
[1] = biological target: T1, Adenosine receptor A2b (Homo sapiens) (UniProt P29275); test: Displacement of [3H]PSB-603 from human recombinant adenosine A2B receptor expressed in CHO cells at 10 uM; type: cell-based
T1 sequence (whole entry): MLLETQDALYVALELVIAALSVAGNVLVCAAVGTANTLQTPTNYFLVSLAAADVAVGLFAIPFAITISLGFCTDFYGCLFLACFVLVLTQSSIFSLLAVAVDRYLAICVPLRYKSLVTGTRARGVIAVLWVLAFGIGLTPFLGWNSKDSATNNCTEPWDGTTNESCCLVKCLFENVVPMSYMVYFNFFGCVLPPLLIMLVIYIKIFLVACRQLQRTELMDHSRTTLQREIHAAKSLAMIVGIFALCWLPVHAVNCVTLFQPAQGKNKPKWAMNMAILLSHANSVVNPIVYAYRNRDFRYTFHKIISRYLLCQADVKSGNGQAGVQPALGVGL
Procedure, shortened: (§1)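 CHO cell membranes expressing the human receptor. Radioligands: A1 [3H]CCPA; A2B [3H]ZM241385 or [3H]PSB-603; A3 [3H]PSB-11. […] Potent compounds run at 6–7 concentrations spanning 3 orders of magnitude; Ki ± SEM.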

Adenosine receptor A3 = biological target: T2, Adenosine receptor A3 (Homo sapiens, UniProt P0DMS8); test: Displacement of [3H]PSB-11 from human recombinant adenosine A3 receptor expressed in CHO cells; type: cell-based
T2 sequence (P0DMS8 whole entry): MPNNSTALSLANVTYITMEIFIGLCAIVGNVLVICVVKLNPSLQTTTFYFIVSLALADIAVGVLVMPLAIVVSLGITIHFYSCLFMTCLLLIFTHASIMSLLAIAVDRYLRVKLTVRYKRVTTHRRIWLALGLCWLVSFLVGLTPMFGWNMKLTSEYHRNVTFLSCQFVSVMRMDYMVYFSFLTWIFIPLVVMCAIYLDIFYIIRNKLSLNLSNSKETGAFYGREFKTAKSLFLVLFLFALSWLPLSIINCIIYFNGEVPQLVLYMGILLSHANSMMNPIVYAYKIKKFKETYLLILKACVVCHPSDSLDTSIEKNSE

Mus musculus [2] = test: Anticonvulsant activity in F1 albino mouse assessed as protection against maximal electroshock-induced seizures at 300 mg/kg, ip after 0.25 hrs; type: functional, organism-based; parameters: dose 300 mg/kg
Procedure, shortened: (§2)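 Male albino F-1 mice (18–25 g), groups of 1–5 (rotorod 2–8). Compound given ip as a suspension in 0.5% methylcellulose at 30, 100 and 300 mg/kg. Seizures by maximal electroshock or subcutaneous pentylenetetrazole; neurotoxicity by rotorod. Read at 0.5 and 4 h, with some at 0.25, 1 and 2 h. Value is the minimum active dose, with protected (or toxic)/tested animals.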

Mus musculus [3] = test: Anticonvulsant activity in F1 albino mouse assessed as protection against maximal electroshock-induced seizures at 300 mg/kg, ip after 0.5 hrs; type: functional, organism-based; parameters: dose 300 mg/kg; procedure, shortened: as §2
Mus musculus [4] = test: Anticonvulsant activity in F1 albino mouse assessed as protection against maximal electroshock-induced seizures at 300 mg/kg, ip after 1 hr; type: functional, organism-based; parameters: dose 300 mg/kg; procedure, shortened: as §2
Mus musculus [5] = test: Anticonvulsant activity in F1 albino mouse assessed as protection against maximal electroshock-induced seizures at 300 mg/kg, ip after 4 hrs; type: functional, organism-based; parameters: dose 300 mg/kg; procedure, shortened: as §2
Mus musculus [6] = test: Anticonvulsant activity in F1 albino mouse assessed as protection against subcutaneous pentylenetetrazole-induced seizures at 300 mg/kg, ip after 0.25 hrs; type: functional, organism-based; parameters: dose 300 mg/kg; procedure, shortened: as §2
Mus musculus [7] = test: Anticonvulsant activity in F1 albino mouse assessed as protection against subcutaneous pentylenetetrazole-induced seizures at 300 mg/kg, ip after 0.5 hrs; type: functional, organism-based; parameters: dose 300 mg/kg; procedure, shortened: as §2
Mus musculus [8] = test: Anticonvulsant activity in F1 albino mouse assessed as protection against subcutaneous pentylenetetrazole-induced seizures at 300 mg/kg, ip after 1 hr; type: functional, organism-based; parameters: dose 300 mg/kg; procedure, shortened: as §2
Mus musculus [9] = test: Anticonvulsant activity in F1 albino mouse assessed as protection against subcutaneous pentylenetetrazole-induced seizures at 300 mg/kg, ip after 4 hrs; type: functional, organism-based; parameters: dose 300 mg/kg; procedure, shortened: as §2
Mus musculus [10] = test: Neurotoxicity in F1 albino mouse assessed as minimal motor impairment at 300 mg/kg, ip after 0.25 hrs by rotorod test; type: toxicity, organism-based; parameters: dose 300 mg/kg, route intraperitoneal; details: in vivo; procedure, shortened: as §2
Mus musculus [11] = test: Neurotoxicity in F1 albino mouse assessed as minimal motor impairment at 300 mg/kg, ip after 0.5 hrs by rotorod test; type: toxicity, organism-based; parameters: dose 300 mg/kg, route intraperitoneal; details: in vivo; procedure, shortened: as §2
Mus musculus [12] = test: Neurotoxicity in F1 albino mouse assessed as minimal motor impairment at 300 mg/kg, ip after 1 hr by rotorod test; type: toxicity, organism-based; parameters: dose 300 mg/kg, route intraperitoneal; details: in vivo; procedure, shortened: as §2
Mus musculus [13] = test: Neurotoxicity in F1 albino mouse assessed as minimal motor impairment at 300 mg/kg, ip after 4 hrs by rotorod test; type: toxicity, organism-based; parameters: dose 300 mg/kg, route intraperitoneal; details: in vivo; procedure, shortened: as §2
Adenosine receptor A2a [14] = biological target: T3, Adenosine receptor A2a (Homo sapiens, UniProt P29274); test: Displacement of [3H]MSX-2 from human recombinant adenosine A2A receptor expressed in CHO cells; type: cell-based
Adenosine receptor A2b = biological target: T4, Adenosine receptor A2b (Homo sapiens, UniProt P29275); test: Displacement of [3H]PSB-603 from human recombinant adenosine A2B receptor expressed in CHO cells; type: cell-based; procedure, shortened: as §1
T4 sequence (P29275 whole entry): T1 sequence (whole entry)

[15] = biological target: T5, Adenosine receptor A1 (Homo sapiens) (UniProt P30542); test: Displacement of [3H]CCPA from human recombinant adenosine A1 receptor expressed in CHO cells at 10 uM; type: cell-based; procedure, shortened: as §1
T5 sequence (whole entry): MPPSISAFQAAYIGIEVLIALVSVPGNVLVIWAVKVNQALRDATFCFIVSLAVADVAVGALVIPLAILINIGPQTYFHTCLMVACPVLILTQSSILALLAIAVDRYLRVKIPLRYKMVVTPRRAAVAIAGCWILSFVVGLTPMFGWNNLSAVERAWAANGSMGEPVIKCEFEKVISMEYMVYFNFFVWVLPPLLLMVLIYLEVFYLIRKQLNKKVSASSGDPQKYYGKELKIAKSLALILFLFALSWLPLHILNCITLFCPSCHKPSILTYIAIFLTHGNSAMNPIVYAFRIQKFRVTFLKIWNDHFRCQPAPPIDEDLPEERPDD

Adenosine receptor A1 [16] = biological target: T6, Adenosine receptor A1 (Homo sapiens, UniProt P30542); test: Displacement of [3H]CCPA from human recombinant adenosine A1 receptor expressed in CHO cells; type: cell-based
T6 sequence (P30542 whole entry): T5 sequence (whole entry)

Rattus norvegicus [17] = organism: Rattus norvegicus; test: Selectivity ratio of Ki for adenosine A1 receptor in rat brain cortical membrane to Ki for adenosine A2A receptor in rat brain striatal membrane; type: cell membranes
Procedure, shortened: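 Ki ratios from radioligand competition binding. Rat A1 used brain cortical membranes and rat A2A used brain striatal membranes. Human A1 and A2A used membranes of CHO cells expressing the receptors. A1 radioligand [³H]CCPA; A2A radioligand [³H]MSX-2. Potent compounds were tested at 6–7 concentrations spanning 3 orders of magnitude.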

Adenosine receptor A2a [18] = biological target: Adenosine receptor A2a (Rattus norvegicus, UniProt P30543); test: Displacement of [3H]MSX-2 from adenosine A2A receptor in rat brain striatal membrane; type: cell membranes
[19] = biological target: T7, Adenosine receptor A1 (Rattus norvegicus) (UniProt P25099); test: Displacement of [3H]CCPA from adenosine A1 receptor in rat brain cortical membrane at 25 uM; type: cell membranes
T7 sequence (whole entry): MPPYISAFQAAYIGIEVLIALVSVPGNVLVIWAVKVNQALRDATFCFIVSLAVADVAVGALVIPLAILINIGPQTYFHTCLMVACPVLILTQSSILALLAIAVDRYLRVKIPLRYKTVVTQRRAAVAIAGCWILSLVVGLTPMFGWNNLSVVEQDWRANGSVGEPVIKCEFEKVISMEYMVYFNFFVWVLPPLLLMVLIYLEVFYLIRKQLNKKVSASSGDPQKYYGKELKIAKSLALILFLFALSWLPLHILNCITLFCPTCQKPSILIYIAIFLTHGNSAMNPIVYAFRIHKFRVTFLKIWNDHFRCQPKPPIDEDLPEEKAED

Adenosine receptor A1 [20] = biological target: T8, Adenosine receptor A1 (Rattus norvegicus, UniProt P25099); test: Displacement of [3H]CCPA from adenosine A1 receptor in rat brain cortical membrane; type: cell membranes
T8 sequence (P25099 whole entry): T7 sequence (whole entry)

Adenosine receptor A2a [21] = biological target: T3, Adenosine receptor A2a; details: CHO, 10 uM
[22] = biological target: Adenosine receptor A2a (Rattus norvegicus) (UniProt P30543); details: Brain, Membrane, 25 uM
Rattus norvegicus [23] = test: Anticonvulsant activity in po dosed Sprague-Dawley albino rat assessed as protection against maximal electroshock-induced seizures; type: functional
Rattus norvegicus [24] = test: Anticonvulsant activity in po dosed Sprague-Dawley albino rat assessed as protection against subcutaneous pentylenetetrazole-induced seizures; type: functional
[25] = biological target: T9, Adenosine receptor A3 (Homo sapiens) (UniProt P0DMS8); test: Displacement of [3H]PSB-11 from human recombinant adenosine A3 receptor expressed in CHO cells at 10 uM; type: cell-based; procedure, shortened: as §1
T9 sequence (whole entry): T2 sequence (P0DMS8 whole entry)

Mus musculus [26] = test: Neurotoxicity in F1 albino mouse assessed as minimal motor impairment at 100 mg/kg, ip after 0.5 hrs by rotorod test; type: toxicity, organism-based; parameters: dose 100 mg/kg, route intraperitoneal; details: in vivo; procedure, shortened: as §2
[27] = biological target: T7, Adenosine receptor A1 (Rattus norvegicus); details: Brain, 10 uM

T3 sequence (P29274 whole entry): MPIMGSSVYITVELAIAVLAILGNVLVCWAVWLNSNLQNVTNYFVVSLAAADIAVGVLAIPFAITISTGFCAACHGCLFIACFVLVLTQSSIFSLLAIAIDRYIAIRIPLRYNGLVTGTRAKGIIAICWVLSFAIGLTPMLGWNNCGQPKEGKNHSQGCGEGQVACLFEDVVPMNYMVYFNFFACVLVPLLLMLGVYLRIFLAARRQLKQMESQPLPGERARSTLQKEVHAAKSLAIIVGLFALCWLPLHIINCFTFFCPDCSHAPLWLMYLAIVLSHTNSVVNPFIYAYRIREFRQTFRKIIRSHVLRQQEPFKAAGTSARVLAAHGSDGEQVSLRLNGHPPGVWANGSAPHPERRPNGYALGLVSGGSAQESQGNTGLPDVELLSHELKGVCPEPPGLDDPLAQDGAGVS
Chain of Adenosine receptor A2a (Rattus norvegicus, UniProt P30543) (P30543 whole entry): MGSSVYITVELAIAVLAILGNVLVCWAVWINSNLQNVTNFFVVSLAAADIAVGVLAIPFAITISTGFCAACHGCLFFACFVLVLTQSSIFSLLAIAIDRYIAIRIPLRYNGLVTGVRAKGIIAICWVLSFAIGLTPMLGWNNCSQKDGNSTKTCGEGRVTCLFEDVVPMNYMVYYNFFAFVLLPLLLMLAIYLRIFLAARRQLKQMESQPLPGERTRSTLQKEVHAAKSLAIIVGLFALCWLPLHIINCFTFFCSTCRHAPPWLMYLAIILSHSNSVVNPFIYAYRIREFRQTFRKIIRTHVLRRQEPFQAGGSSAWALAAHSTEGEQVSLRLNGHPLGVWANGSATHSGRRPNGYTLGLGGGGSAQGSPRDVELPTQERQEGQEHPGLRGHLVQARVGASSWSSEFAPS
Chain of Adenosine receptor A2a (Rattus norvegicus) (P30543 whole entry): as above

| inhibition [1] [%] | Ki (Adenosine receptor A3) [µM] | Ki (Adenosine receptor A2a [14]) [µM] | Ki (Adenosine receptor A2b) [µM] | inhibition [15] [%] | Ki (Adenosine receptor A1 [16]) [µM] | Ratio Ki (Rattus norvegicus [17]) | Ki (Adenosine receptor A2a [18]) [µM] | Ki (Adenosine receptor A1 [20]) [µM] | SMILES | Activity (Mus musculus [2]) | Activity (Mus musculus [3]) | Activity (Mus musculus [4]) | Activity (Mus musculus [5]) | Activity (Mus musculus [6]) | Activity (Mus musculus [7]) | Activity (Mus musculus [8]) | Activity (Mus musculus [9]) | Activity (Mus musculus [10]) | Activity (Mus musculus [12]) | Activity (Mus musculus [13]) | other results |
| --- | --- | --- | --- | --- | --- | --- | --- | --- | --- | --- | --- | --- | --- | --- | --- | --- | --- | --- | --- | --- | --- |
| 0 | 1.29 | > 10 | > 10 | 15 | > 10 | 1 | > 10 | > 10 | Cn1c(=O)c2c(nc3n2CCCN3C23CC4CC(CC(C4)C2)C3)n(C)c1=O | inactive | inactive | inactive | inactive | inactive | inactive | inactive | inactive | Non-toxic | Non-toxic | Non-toxic | Activity (Mus musculus [11]): Non-toxic; inhibition [19]: 7%; inhibition (Adenosine receptor A2a [21]): 0%; inhibition [22]: 13% |
| – | – | – | – | – | – | – | – | – | CCCC(CCC)C(=O)O [VALPROIC ACID] | – | – | – | – | – | – | – | – | – | – | – | ED50 (Rattus norvegicus [23]): 287 mg/kg; ED50 (Rattus norvegicus [24]): 209 mg/kg |
| 11 | > 10 | 1.61 | > 10 | 41 | > 10 | > 4 | 2.58 | > 10 | Cn1c(=O)c2c(nc3n2CCN3C2CCCCC2)n(C)c1=O | inactive | inactive | inactive | inactive | inactive | Active | inactive | inactive | Non-toxic | Non-toxic | Non-toxic | inhibition [25]: 12%; Activity (Mus musculus [26]): Non-toxic; inhibition [27]: 27% |
